The source of these data is ChEMBL document CHEMBL2203131, “An unusually cold active nitroreductase for prodrug activations” (Bioorg Med Chem, 2012).

The test system of series [1] is Staphylococcus saprophyticus. The series can be described thus: Activity of Staphylococcus saprophyticus ATCC 15305 Ssap-NtrB assessed as residual activity measured for 10 mins at 3 degC by spectrophotometric analysis.
Series [2] can be described thus: Prodrug conversion in sodium phosphate buffer using NAD(P)H as cofactor assessed as Bacillus amyloliquefaciens CAMR 0454 ywrO-mediated reduction by steady state kinetics analysis. In kind it is ADME.
A short description of series [3]: Ratio of apparent Kcat to apparent Km for Staphylococcus saprophyticus ATCC 15305 Ssap-NtrB-mediated reduction by steady state kinetics analysis. In kind it is ADME. An outline of the steps:
(§1)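 Steady-state kinetics with purified His6-Ssap-NtrB used CB1954 at 0.05–4 mM or a series of SN23862 concentrations in 50 mM Tris-Cl pH 7.0 containing 4% DMSO. Parameters came from nonlinear Michaelis–Menten fitting. One unit is defined as 1 µmol substrate converted per min, and specific activity was expressed per mg active enzyme.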

Series [4] in a line: Prodrug conversion in Tris-HCl buffer assessed as Staphylococcus saprophyticus ATCC 15305 Ssap-NtrB-mediated reduction by steady state kinetics analysis. In kind it is ADME. Particulars: for Km: read-out: Km(app). Summed up:
as §1

A short description of series [5]: Prodrug conversion in Tris-HCl buffer assessed as Staphylococcus saprophyticus ATCC 15305 Ssap-NtrB-mediated reduction after 30 mins by HPLC analysis. In kind it is ADME. Particulars: 0.5 h. Summed up: (§2)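 CB1954 (1 mM final) or SN23862 (80 µM) was incubated in degassed 50 mM Tris-Cl pH 7.0, kept anaerobic by nitrogen bubbling, with 50 µg/ml Ssap-NtrB and 3.4 mM NADPH for at least 30 min at 18–20 °C. Reactions were stopped with ice-cold methanol, held at −80 °C, then centrifuged. Products were resolved by reverse-phase C18 HPLC with an acetonitrile–water gradient. Detection was at 260/420 nm, or 390/450 nm for SN23862.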

In series [6] the test system is Staphylococcus saprophyticus. Briefly: Activity of Staphylococcus saprophyticus ATCC 15305 Ssap-NtrB assessed as residual activity measured for 10 mins at 15 degC by spectrophotometric analysis.
Series [7] can be described thus: Ratio of apparent Kcat/apparent Km for Escherichia coli NfsB to apparent Kcat/apparent Km for Staphylococcus saprophyticus ATCC 15305 Ssap-NtrB. In kind it is ADME.
Series [8] in a line: Ratio of apparent Kcat to apparent Km for Escherichia coli NfsB-mediated prodrug conversion using NADH as cofactor by steady state kinetics analysis. In kind it is ADME.
Series [9] can be described thus: Ratio of apparent Kcat to apparent Km for Escherichia coli NfsB-mediated prodrug conversion using NADPH as cofactor by steady state kinetics analysis. In kind it is ADME.
Series [10] is described as follows: Prodrug conversion in Tris-HCl buffer using NADH as cofactor assessed as Escherichia coli NfsB-mediated reduction by steady state kinetics analysis. In kind it is ADME. As to conditions: for Km: read-out: Km(app).
The nature of series [11]: Prodrug conversion in Tris-HCl buffer using NADPH as cofactor assessed as Escherichia coli NfsB-mediated reduction by steady state kinetics analysis. Particulars: for Km: read-out: Km(app). In kind it is ADME.
The nature of series [12]: Ratio of apparent Km for Escherichia coli NfsB-mediated prodrug conversion to apparent Km for Staphylococcus saprophyticus ATCC 15305 Ssap-NtrB-mediated prodrug conversion. In kind it is ADME.
Series [13] is described as follows: Prodrug conversion in buffer using NADH as cofactor assessed as Escherichia coli AzoR-mediated reduction by steady state kinetics analysis. In kind it is ADME.
Series [14] in a line: Ratio of apparent Kcat to apparent Km for Escherichia coli AzoR-mediated prodrug conversion using NADPH as cofactor by steady state kinetic analysis. In kind it is ADME.
Series [15] can be described thus: Prodrug conversion in buffer using NADPH as cofactor assessed as Escherichia coli AzoR-mediated reduction by steady state kinetics analysis. In kind it is ADME.
Series [16] is described as follows: Ratio of apparent Kcat to apparent Km for Escherichia coli NfsA-mediated prodrug conversion using NADPH as cofactor by steady state kinetic analysis. In kind it is ADME.
Series [17] can be described thus: Prodrug conversion in buffer using NADPH as cofactor assessed as Escherichia coli NfsA-mediated reduction by steady state kinetics analysis. In kind it is ADME.
The nature of series [18]: Ratio of apparent Kcat to apparent Km for Bacillus amyloliquefaciens CAMR 0454 ywrO-mediated prodrug conversion using NADPH as cofactor by steady state kinetic analysis. In kind it is ADME.
Series [19] in a line: Prodrug conversion in sodium phosphate buffer using NADPH as cofactor assessed as Bacillus amyloliquefaciens CAMR 0454 ywrO-mediated reduction by steady state kinetics analysis. In kind it is ADME.
Series [20] is described as follows: Prodrug conversion in Tris-HCl buffer assessed as Staphylococcus saprophyticus ATCC 15305 Ssap-NtrB-mediated [5-(aziridin-1-yl)-2-hydroxyamino-4-nitrobenzamide] formation after 30 mins by HPLC analysis. In kind it is ADME. As to conditions: 0.5 h. Summed up:
as §2

The nature of series [21]: Prodrug conversion in Tris-HCl buffer assessed as Staphylococcus saprophyticus ATCC 15305 Ssap-NtrB-mediated [5-(aziridin-1-yl)-4-hydroxyamino-2-nitrobenzamide] formation after 30 mins by HPLC analysis. In kind it is ADME. Particulars: 0.5 h. An outline of the steps:
as §2

Series [22] can be described thus: Ratio of apparent Kcat to apparent Km for Escherichia coli AzoR-mediated prodrug conversion using NADH as cofactor by steady state kinetic analysis. In kind it is ADME.

As a reminder, the Km is the substrate concentration at which the rate is half of its maximum. Consider `NC(=O)c1cc(N(CCCl)CCCl)c([N+](=O)[O-])cc1[N+](=O)[O-]`, for which the Activity in [1] and in [6] was 60% throughout. For the same compound, the values for the Drug metabolism result in series [2] and in series [5] were “Not Active” and “Active”, respectively. Also, the Kcat/Km in series [3] is 9350 M⁻¹ s⁻¹. For the same compound, in series [4], the “Kcat(app)” value stood at 0.77 s⁻¹. Besides, the Km in series [4] was 82.4 µM.

Regarding `NC(=O)N/N=C/c1ccc([N+](=O)[O-])o1` [NITROFURAZONE], in series [7], the Ratio stood at 1.4. In addition, the Kcat/Km in series [8] was found to be 66875 M⁻¹ s⁻¹; in [9], 61764 M⁻¹ s⁻¹; in series [3] it was 44180 M⁻¹ s⁻¹. Besides, the figures for the “Kcat(app)” value in series [10], in [11] and in series [4] were 10.7 s⁻¹, 10.5 s⁻¹ and 2.2 s⁻¹, respectively. The Michaelis-Menten constant (Km) in series [10] was 160 µM; in [11], 170 µM; in [4], 49.8 µM.

As for `NC(=O)c1cc(N2CC2)c([N+](=O)[O-])cc1[N+](=O)[O-]` [TRETAZICAR], in series [12], the Ratio was found to be 20. Also, the Activity in series [1] and in [6] was 55% each time. In addition, the “Kcat(app)” value came to 0.15 s⁻¹ in series [13]; 0.15 s⁻¹ in series [15]; 16 s⁻¹ in series [17]; 8.2 s⁻¹ in series [19]; 62 s⁻¹ in series [10]; 26 s⁻¹ in series [11]. In [4], the “Kcat(app)” value came out at 2.26 s⁻¹. The Michaelis constant (Km) is 6600 µM in [13] (read-out: Km(app)); 1400 µM in series [15] (read-out: Km(app)); 220 µM in series [17] (read-out: Km(app)); 618 µM in series [19] (read-out: Km(app)); 11000 µM in series [10]; 3600 µM in [11]. The Michaelis-Menten constant (Km) in series [4] came out at 1070 µM. The Kcat/Km in series [14] came to 110 M⁻¹ s⁻¹; in [16], 73000 M⁻¹ s⁻¹; in [18], 13268 M⁻¹ s⁻¹; in series [8], 5600 M⁻¹ s⁻¹; in series [9], 7300 M⁻¹ s⁻¹; in [3] it was 2120 M⁻¹ s⁻¹. Further, the Kcat/Km in series [22] worked out at 23 M⁻¹ s⁻¹. Also, the Drug metabolism result in series [20] and in series [21] was “Active” each time.
